The results in this text go back to ChEMBL document CHEMBL1125930, “3-O-alkylascorbic acids as free-radical quenchers: synthesis and inhibitory effect on lipid peroxidation” (J Med Chem, 1991).

Structures are written as SMILES.

Series [1] in a line: Partition ratio obtained from HPLC analysis. In kind it is ADME.
The species entered for series [2] is Rattus norvegicus. Description: The compound was tested for the inhibition of lipid peroxidation in rat liver microsomes induced by [Fe3+] at a concentration of 10E-5 M. In kind it is functional. The essentials:
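Fasted Wistar rat liver microsomes, 2.0 mg protein in 1 mL of 83.5 mM KCl/37.2 mM Tris-HCl pH 7.4. Peroxidation started with 1 mM ADP, 10 μM FeCl3 and 0.02 mM NADPH. Compound added in 0.01 mL DMF. 37 °C for 20 min, stopped on ice. Malondialdehyde measured as TBA-reactive material: 95 °C for 20 min, butanol/pyridine extract, A532. Compared with vehicle control.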
For orientation: Microsomes from liver hold many membrane-bound enzymes, among them those of drug oxidation.

For series [3], the species on record is Rattus norvegicus. Description: The compound was tested for the inhibition of lipid peroxidation in rat liver microsomes induced by [Fe2+] at a concentration of 10E-5 M. In kind it is functional. The essentials: (§1)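 Liver microsomes from 24 h-fasted Wistar rats (8000g then 105000g pellet, in 0.15 M KCl, protein by Lowry). 1 mL mix: 83.5 mM KCl, 37.2 mM Tris-HCl pH 7.4, 10 μM FeSO4, 2 mg microsomal protein, compound in 0.01 mL DMF. 37 °C for 20 min. TBA-reactive material read at 532 nm after n-BuOH/pyridine extraction. Reported against vehicle control.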

For series [4], the species on record is Rattus norvegicus. Description: The compound was tested for the stimulation of lipid peroxidation in rat liver microsomes induced by [Fe2+] at a concentration of 10E-5 M. In kind it is functional. The gist of the method:
as §1

As usually defined, the inhibition is the drop in the measured response relative to a control, in per cent. A high value points to a response far below the control.

On to `CCCCCCCCCCCCCCCCOC1=C(O)C(=O)OC1C(O)CO` (centres undefined), for which, in series [1], the “k'” value is 9.09. For the same molecule, the inhibition in series [2] was found to be 74%; in series [3], 21%.
The like results for `CCCCCCCCC(=O)COC1=C(O)C(=O)OC1C(O)CO` (centres undefined) were, in that order, 0.55, 64% and 33%.
With `CCCCCCCCOC1=C(O)C(=O)OC1C(O)CO` (centres undefined), the “k'” value in series [1] turned out to be 0.62. Also, the inhibition in series [2] came out at 40%; in series [3] it was 9%.
Take `CCCCCCCCCCCCCCC(=O)COC1=C(O)C(=O)OC1C(O)CO` (centres undefined): the “k'” value in series [1] came out at 4.33. Moreover, the figures for the inhibition in series [2] and in series [3] were 65% and 33%, respectively.
Turning to `CCCCCCCCCCCCOC1=C(O)OC(C(O)CO)C1=O` (centres undefined), in series [1], the “k'” value is recorded as 0.63. In series [2], the inhibition is 83%.
For the molecule `CC(=O)COC1=C(O)C(C2COC(C)(C)O2)OC1=O` (centres undefined), in series [1], the “k'” value is reported as less than 0.1. Besides, the inhibition in series [2] worked out at 2%.
In the case of `CCCCCCCCCCOC1=C(O)C(=O)OC1C(O)CO` (centres undefined), the “k'” value in series [1] is on record as 1.27. In addition, the inhibition was found to be 91% in series [2] and 44% in series [3].
`CCCCCCCCCCOC1=C(OCCCCCCCCCC)C(C(O)CO)OC1=O` (centres undefined) came in with an inhibition in series [2] of 2%.
For the molecule `CCCCCCCCCCCCCCCCCCOC1=C(O)[C@@H](C(O)CO)OC1=O` (some centres undefined), the “k'” value in series [1] is on record as 1.13. Moreover, the inhibition in series [2] amounted to 88%; in series [3], 29%.
The like results for `CCCCCCCCCCCCCCCCC(=O)COC1=C(O)C(=O)OC1C(O)CO` (centres undefined) were, in that order, 8.26, 43% and 28%.
As for `O=C1O[C@H]([C@@H](O)CO)C(O)=C1O` [ASCORBIC ACID], the “k'” value in series [1] is less than 0.1. The molecule further returned a Stimulation in series [4] of 72%.
With `CCCCCCCCCCC(=O)COC1=C(O)C(=O)OC1C(O)CO` (centres undefined), the “k'” value in series [1] was 1.14. For the same molecule, the inhibition was 88% in series [2] and 44% in series [3].
As to `CCCCCCCCCCCCC(=O)COC1=C(O)C(=O)OC1C(O)CO` (centres undefined), in series [1], the “k'” value came out at 2.25. Besides, the inhibition in series [2] stood at 81%; in series [3], 30%.
For `O=C1OC(C(O)CO)C(OCc2cccnc2)=C1O` (centres undefined), the “k'” value in series [1] was less than 0.1. The molecule further returned an inhibition in series [2] of 2%.
On to `CCCCCCCCOC1=C(O)OC(C(O)CO)C1=O` (centres undefined), for which the “k'” value in series [1] is on record as less than 0.2. Besides, in series [2], the inhibition turned out to be 20%.
As for `CCCCCCCCCCCCCCCCC(=O)COC1=C(O)OC(C(O)CO)C1=O` (centres undefined), the “k'” value in series [1] stood at 0.45. The molecule also returned an inhibition in series [2] of 55%.
For `CCCCCCCCCCOC(=O)COC1=C(O)C(=O)OC1C(O)CO` (centres undefined), the inhibition in series [3] was 31%.
As for `CCCCCCC(=O)COC1=C(O)C(=O)OC1C(O)CO` (centres undefined), the “k'” value in series [1] stood at 0.24. Besides, the inhibition is 27% in series [2] and 20% in series [3].
The like results for `CCCCCCCCCCCCCCCCCCOC1=C(O)C(=O)OC1C(O)CO` (centres undefined) were, in that order, 17.34, 45% and 7%.
As to `CCCCCCCCCCCCCCOC1=C(O)C(=O)OC1C(O)CO` (centres undefined), the “k'” value in series [1] came out at 4.78. For the same molecule, the inhibition in series [2] is 81%; in series [3], 30%.
The like results for `CCCCCCCCCCCCOC1=C(O)C(=O)OC1C(O)CO` (centres undefined) were, in that order, 2.49, 88% and 34%.
`CCCCOC(=O)COC1=C(O)OC(C(O)CO)C1=O` (centres undefined): the inhibition in series [2] is 10%.
